Results taken from ChEMBL document CHEMBL1275442, “Pharmacokinetics and tissue distribution of anidulafungin in rats” (Antimicrob Agents Chemother, 2008).

Assays:
[1] = system: Liver; experiment: Drug level in Long Evans rat liver assessed as low disposition of radioactivity per gram of tissue at 5 mg/kg, iv administered as single bolus dose measured 168 hrs postdose by autoradiography; type: ADME, organism-based; parameters: dose 5 mg/kg, route intravenous; details: in vivo
Procedure, shortened: (§1)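 Male pigmented Long Evans (HsdBlu:LE) rats, 7.5 weeks old, 202 to 217 g, single iv [¹⁴C]anidulafungin; one rat per sampling time. Euthanized by isoflurane and cardiac-puncture exsanguination. Sagittal whole-body sections quantified by phosphorimaging autoradiography, single samples corrected for section thickness across multiple sections per tissue. Concentrations (μg eq/g drug-derived radioactivity) interpolated from least-squares standard curves per scan.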

[2] = system: Lung; experiment: Half life in F344 rat lung assessed as total compound-derived radioactivity at 5 mg/kg, iv administered as single bolus dose […]; type: ADME, organism-based; parameters: dose 5 mg/kg, route intravenous; details: in vivo
Procedure, shortened: (§2)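 Male F344 rats, 10 to 11 weeks old and 223.6 to 243.8 g, got one iv dose of [14C]anidulafungin at 5 mg/kg over about 5 min. Blood, CSF, kidney, liver, lung, quadriceps, spleen and skin were sampled predose and at 0.083 to 72 h, 3 rats per time. Total radioactivity (parent plus metabolites) was measured by liquid scintillation counting. Parameters were noncompartmental, from a composite mean profile.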

[3] = Cmax in F344 rat lung at 5 mg/kg, iv administered as single bolus dose after 5 min by HPLC method; type: ADME, organism-based; parameters: dose 5 mg/kg, route intravenous
Procedure, shortened: (§3)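 Male F344 rats, 10–11 weeks, 223.6–243.8 g, given one IV dose of [¹⁴C]anidulafungin, 5 mg/kg, over about 5 min. Tissues and blood sampled at 0.083–72 h (n = 3 rats per time). Parent drug measured by HPLC; LLOQ/ULOQ were 20/5,120 ng/ml for plasma and 220/56,320 ng/g for tissue. Noncompartmental parameters taken from the composite mean profile.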

[4] = system: Zone of skin; experiment: Half life in F344 rat skin assessed as total compound-derived radioactivity at 5 mg/kg, iv administered as single bolus dose […]; type: ADME, organism-based; parameters: dose 5 mg/kg, route intravenous; details: in vivo; procedure, shortened: as §2
[5] = system: Liver; experiment: Drug level in Long Evans rat liver assessed as high disposition of radioactivity per gram of tissue at 5 mg/kg, iv administered as single bolus dose measured 6 hrs postdose by autoradiography; type: ADME, organism-based; parameters: dose 5 mg/kg, route intravenous; details: in vivo; procedure, shortened: as §1
[6] = system: Spleen; experiment: Tmax in F344 rat spleen assessed as total compound-derived radioactivity at 5 mg/kg, iv administered as single bolus dose […]; type: ADME, organism-based; parameters: dose 5 mg/kg, route intravenous; details: in vivo; procedure, shortened: as §2
[7] = system: Cerebrospinal fluid; experiment: AUC (0 to 24 hrs) in F344 rat cerebrospinal fluid assessed as total compound-derived radioactivity per gram of tissue at 5 mg/kg, iv administered as single bolus dose […]; type: ADME, organism-based; parameters: time < 24 hr, dose 5 mg/kg, route intravenous; details: in vivo
Procedure, shortened: (§4)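 Same F344 study: single 5 mg/kg IV [¹⁴C]anidulafungin given over about 5 min. Total drug-derived radioactivity (parent plus metabolites) counted by liquid scintillation, in […]. Noncompartmental analysis of the composite mean profile.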

[8] = system: Kidney; experiment: Tmax in F344 rat kidney assessed as total compound-derived radioactivity at 5 mg/kg, iv administered as single bolus dose […]; type: ADME, organism-based; parameters: dose 5 mg/kg, route intravenous; details: in vivo; procedure, shortened: as §2
[9] = system: Spleen; experiment: AUC (0 to 24 hrs) in F344 rat spleen assessed as total compound-derived radioactivity per gram of tissue at 5 mg/kg, iv administered as single bolus dose […]; type: ADME, organism-based; parameters: time < 24 hr, dose 5 mg/kg, route intravenous; details: in vivo; procedure, shortened: as §4
[10] = Cmax in F344 rat plasma at 5 mg/kg, iv administered as single bolus dose after 5 min by HPLC method; type: ADME, organism-based; parameters: dose 5 mg/kg, route intravenous; procedure, shortened: as §3
[11] = system: Lung; experiment: Tmax in F344 rat lung assessed as total compound-derived radioactivity at 5 mg/kg, iv administered as single bolus dose […]; type: ADME, organism-based; parameters: dose 5 mg/kg, route intravenous; details: in vivo; procedure, shortened: as §2
[12] = system: Zone of skin; experiment: Drug level in Long Evans rat skin assessed as radioactivity per gram of tissue at 5 mg/kg, iv administered as single bolus dose measured 24 hrs postdose by autoradiography; type: ADME, organism-based; parameters: dose 5 mg/kg, route intravenous; details: in vivo
Procedure, shortened: (§5)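 Male pigmented Long Evans (HsdBlu:LE) rats, 7.5 weeks old and 202 to 217 g, got a single iv dose of [14C]anidulafungin at 5 mg/kg. One rat per time point (0.5, 6, 12, 24, 72, 168 h) was euthanised by isoflurane and cardiac-puncture exsanguination. Sagittal whole-body sections were quantified by phosphorimaging. Samples were thickness-corrected, and concentrations (μg eq/g) were interpolated from least-squares standard curves.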

[13] = system: Liver; experiment: Drug level in Long Evans rat liver assessed as high disposition of radioactivity per gram of tissue at 5 mg/kg, iv administered as single bolus dose measured 0.5 hrs postdose by autoradiography; type: ADME, organism-based; parameters: dose 5 mg/kg, route intravenous; details: in vivo; procedure, shortened: as §1
[14] = Cmax in F344 rat kidney at 5 mg/kg, iv administered as single bolus dose after 30 min by HPLC method; type: ADME, organism-based; parameters: dose 5 mg/kg, route intravenous; procedure, shortened: as §3
[15] = system: Muscle tissue; experiment: Drug level in Long Evans rat muscle assessed as radioactivity per gram of tissue at 5 mg/kg, iv administered as single bolus dose measured 12 hrs postdose by autoradiography; type: ADME, organism-based; parameters: dose 5 mg/kg, route intravenous; details: in vivo; procedure, shortened: as §1
[16] = system: Spleen; experiment: Cmax in F344 rat spleen assessed as total compound-derived radioactivity per gram of tissue at 5 mg/kg, iv administered as single bolus dose after 30 mins […]; type: ADME, organism-based; parameters: dose 5 mg/kg, route intravenous; details: in vivo, 0.5 h; procedure, shortened: as §4
[17] = Tmax in F344 rat muscle at 5 mg/kg, iv administered as single bolus dose by HPLC method; type: ADME, organism-based, Muscle tissue; parameters: dose 5 mg/kg, route intravenous
Procedure, shortened: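 F344 males, 10 to 11 weeks old and 223.6 to 243.8 g, got a single 5 mg/kg iv dose of [14C]anidulafungin over about 5 min. Plasma and tissues were collected predose and at 0.083 to 72 h, n = 3 per time point. Parent drug was quantified by HPLC-UV, with LLOQ/ULOQ of 20/5,120 ng/ml in plasma and 220/56,320 ng/g in tissue. Noncompartmental parameters came from a composite mean concentration-time profile.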

[18] = system: Blood; experiment: Cmax in F344 rat blood assessed as total compound-derived radioactivity per gram of tissue at 5 mg/kg, iv administered as single bolus dose […]; type: ADME, organism-based; parameters: dose 5 mg/kg, route intravenous; details: in vivo; procedure, shortened: as §4
[19] = system: Liver; experiment: AUC (0 to infinity) in F344 rat liver at 5 mg/kg, iv administered as single bolus dose; type: ADME, organism-based; parameters: time infinity, dose 5 mg/kg, route intravenous; details: in vivo; procedure, shortened: as §3
[20] = system: Kidney; experiment: Drug level in Long Evans rat kidney assessed as low disposition of radioactivity per gram of tissue at 5 mg/kg, iv administered as single bolus dose measured 168 hrs postdose by autoradiography; type: ADME, organism-based; parameters: dose 5 mg/kg, route intravenous; details: in vivo; procedure, shortened: as §1
[21] = system: Spleen; experiment: Drug level in Long Evans rat spleen assessed as radioactivity per gram of tissue at 5 mg/kg, iv administered as single bolus dose measured 0.5 hrs postdose by autoradiography; type: ADME, organism-based; parameters: dose 5 mg/kg, route intravenous; details: in vivo; procedure, shortened: as §5
[22] = system: Blood; experiment: Drug level in Long Evans rat blood assessed as radioactivity per gram of tissue at 5 mg/kg, iv administered as single bolus dose measured 6 hrs postdose by autoradiography; type: ADME, organism-based; parameters: dose 5 mg/kg, route intravenous; details: in vivo; procedure, shortened: as §1
[23] = system: Liver; experiment: Drug level in Long Evans rat liver assessed as high disposition of radioactivity per gram of tissue at 5 mg/kg, iv administered as single bolus dose measured 24 hrs postdose by autoradiography; type: ADME, organism-based; parameters: dose 5 mg/kg, route intravenous; details: in vivo; procedure, shortened: as §1
[24] = system: Cerebrospinal fluid; experiment: Drug level in Long Evans rat cerebrospinal fluid assessed as radioactivity per gram of tissue at 5 mg/kg, iv administered as single bolus dose measured 168 hrs postdose by autoradiography; type: ADME, organism-based; parameters: dose 5 mg/kg, route intravenous; details: in vivo; procedure, shortened: as §1
[25] = Drug level in Long Evans rat eye assessed as radioactivity per gram of tissue at 5 mg/kg, iv administered as single bolus dose measured 0.5 hrs postdose by autoradiography; type: ADME, organism-based; parameters: dose 5 mg/kg, route intravenous; details: in vivo; procedure, shortened: as §1
[26] = system: Plasma; experiment: Tmax in F344 rat plasma assessed as total compound-derived radioactivity at 5 mg/kg, iv administered as single bolus dose […]; type: ADME, organism-based; parameters: dose 5 mg/kg, route intravenous; details: in vivo; procedure, shortened: as §2
[27] = system: Lung; experiment: AUC (0 to 24 hrs) in F344 rat lung at 5 mg/kg, iv administered as single bolus dose; type: ADME, organism-based; parameters: time < 24 hr, dose 5 mg/kg, route intravenous; details: in vivo; procedure, shortened: as §3

Work on `CCCCCOc1ccc(-c2ccc(-c3ccc([14C](=O)N[C@H]4C[C@@H](O)[C@@H](O)NC(=O)[C@@H]5[C@@H](O)[C@@H](C)CN5C(=O)[C@H]([C@@H](C)O)NC(=O)[C@H]([C@H](O)[C@@H](O)c5ccc(O)cc5)NC(=O)[C@@H]5C[C@@H](O)CN5C(=O)[C@H]([C@@H](C)O)NC4=O)cc3)cc2)cc1` [14C-ANIDULAFUNGIN] yielded a Drug uptake [1] of 1.83 ugequiv, a t1/2 [2] of 42.2 h and a Cmax [3] of 31100 ng/g. For the same compound, the t1/2 [4] was 56.6 h, the Drug uptake [5] was 29.1 ugequiv and the Tmax [6] was 30 min. The AUC [7] was 0.61 ugequiv.hr/g, the Tmax [8] was 30 min and the AUC [9] was 822.61 ugequiv.hr/g. The Cmax [10] was 5250 ng/mL, the Tmax [11] was 4.98 min and the Drug uptake [12] was 3.5 ugequiv. For the same compound, the Drug uptake [13] was 11.79 ugequiv, the Cmax [14] was 16100 ng/g and the Drug uptake [15] was 1.39 ugequiv. The Cmax [16] was 30.92 ugequiv/g, the Tmax [17] was 30 min and the Cmax [18] was 14.78 ugequiv/g. The AUC [19] was 767.22 µg·h/g, the Drug uptake [20] was 0.7 ugequiv and the Drug uptake [21] was 20.67 ugequiv. It also gave a Drug uptake [22] of 5.07 ugequiv, a Drug uptake [23] of 29.63 ugequiv and a Drug uptake [24] of 2.18 ugequiv. It also gave a Drug uptake [25] of 1.17 ugequiv, a Tmax [26] of 4.98 min and an AUC [27] of 557.77 µg·h/g.
